# Reference: ChEMBL document CHEMBL3627695, “1-Benzyl-2-methyl-3-indolylmethylene barbituric acid derivatives: Anti-cancer agents that target nucleophosmin 1 (NPM1)” (Bioorg Med Chem, 2015)
# Calls of active or inactive are those of the source. The rule behind the calls is not given here.
# Legend:
# OCI-AML-3 = assay: (§1) Anticancer activity against human OCI-AML3 cells expressing mutant NPM1 assessed as apoptosis for 48 hrs by annexin-V and TO-PRO3 staining based flow cytometry; format: functional, cell-based
# Outline: (§2)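 OCI-AML3 cells (NPM1c+) in logarithmic growth, passaged 2–3 times weekly. Cells were exposed to the indicated compound concentrations for 48 hr, then stained with annexin V and TO-PRO 3. Percent apoptotic cells was read by flow cytometry. AP50 is the concentration at which 50% of cells undergo apoptosis.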
# NCI-H322M = assay: Anticancer activity against human NCI-H322M cells after 48 hrs by sulforhodamine B assay; format: functional
# Outline: (§3)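 NCI-60 human tumour cell line panel. Compounds dissolved in DMSO/H2O and tested at five 10-fold dilutions (10⁻⁴ M to 10⁻⁸ M) for 48 hr. GI50 is the molar concentration giving 50% reduction in net cell growth relative to cell numbers on day 0.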
# MDA-MB-435 = assay: Anticancer activity against human MDA-MB-435 cells after 48 hrs by sulforhodamine B assay; format: functional; conditions: MDA-MB-435, 48 h; outline: as §3
# [1] = Anticancer activity against human Hs 578T cells after 48 hrs by sulforhodamine B assay; format: functional; outline: as §3
# MCF7 = assay: Anticancer activity against human MCF7 cells after 48 hrs by sulforhodamine B assay; format: functional; conditions: MCF7, 48 h; outline: as §3
# OVCAR-3 = assay: Anticancer activity against human OVCAR3 cells after 48 hrs by sulforhodamine B assay; format: functional; conditions: OVCAR-3, 48 h; outline: as §3
# A498 = assay: Anticancer activity against human A498 cells after 48 hrs by sulforhodamine B assay; format: functional; conditions: A498, 48 h; outline: as §3
# UO-31 = assay: Anticancer activity against human UO31 cells after 48 hrs by sulforhodamine B assay; format: functional; conditions: UO-31, 48 h
# Outline: (§4)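 NCI-60 panel protocol. Compounds were dissolved in DMSO/H2O and tested at five 10-fold concentrations (10⁻⁴ to 10⁻⁸ M) with 48 hr incubation. GI50 is the molar concentration giving a 50% reduction in net cell growth relative to cell numbers on day 0.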
# OVCAR-5 = assay: Anticancer activity against human OVCAR5 cells after 48 hrs by sulforhodamine B assay; format: functional; conditions: OVCAR-5, 48 h; outline: as §3
# OVCAR-8 = assay: Anticancer activity against human OVCAR8 cells after 48 hrs by sulforhodamine B assay; format: functional; conditions: OVCAR-8, 48 h; outline: as §3
# HL-60(TB) = assay: Anticancer activity against human HL-60(TB) cells after 48 hrs by sulforhodamine B assay; format: functional; conditions: HL-60, 48 h; outline: as §3
# MDA-MB-468 = assay: Anticancer activity against human MDA-MB-468 cells after 48 hrs by sulforhodamine B assay; format: functional; conditions: MDA-MB-468, 48 h; outline: as §3
# SN12C = assay: Anticancer activity against human SN12C cells after 48 hrs by sulforhodamine B assay; format: functional; outline: as §3
# SK-MEL-28 = assay: Anticancer activity against human SK-MEL-28 cells after 48 hrs by sulforhodamine B assay; format: functional; conditions: SK-MEL-28, 48 h; outline: as §3
# SNB-75 = assay: Anticancer activity against human SNB75 cells after 48 hrs by sulforhodamine B assay; format: functional; conditions: SNB-75, 48 h; outline: as §3
# [2] = Anticancer activity against human MOLT4 cells after 48 hrs by sulforhodamine B assay; format: functional; conditions: MOLT-4, 48 h; outline: as §3
# TK-10 = assay: Anticancer activity against human TK10 cells after 48 hrs by sulforhodamine B assay; format: functional; conditions: TK-10, 48 h; outline: as §4
# HCT-116 = assay: Anticancer activity against human HCT116 cells after 48 hrs by sulforhodamine B assay; format: functional; conditions: HCT-116, 48 h; outline: as §3
# [3] = Anticancer activity against human RXF393 cells after 48 hrs by sulforhodamine B assay; format: functional; conditions: RXF 393, 48 h; outline: as §3
# HOP-62 = assay: Anticancer activity against human HOP62 cells after 48 hrs by sulforhodamine B assay; format: functional; conditions: HOP-62, 48 h; outline: as §3
# [4] = Anticancer activity against human RPMI8226 cells after 48 hrs by sulforhodamine B assay; format: functional; conditions: RPMI-8226, 48 h; outline: as §3
# OVCAR-4 = assay: Anticancer activity against human OVCAR4 cells after 48 hrs by sulforhodamine B assay; format: functional; conditions: OVCAR-4, 48 h; outline: as §3
# KM12 = assay: Anticancer activity against human KM12 cells after 48 hrs by sulforhodamine B assay; format: functional; conditions: KM12, 48 h; outline: as §3
# SNB-19 = assay: Anticancer activity against human SNB19 cells after 48 hrs by sulforhodamine B assay; format: functional; conditions: SNB-19, 48 h; outline: as §3
# [5] = Anticancer activity against human SF295 cells after 48 hrs by sulforhodamine B assay; format: functional; conditions: SF-295, 48 h; outline: as §3
# 786-0 = assay: Anticancer activity against human 786-0 cells after 48 hrs by sulforhodamine B assay; format: functional; conditions: 786-0, 48 h; outline: as §3
# DU-145 = assay: Anticancer activity against human DU145 cells after 48 hrs by sulforhodamine B assay; format: functional; conditions: DU-145, 48 h; outline: as §3
# [6] = Anticancer activity against human COLO205 cells after 48 hrs by sulforhodamine B assay; format: functional; conditions: COLO 205, 48 h; outline: as §3
# SR = assay: Anticancer activity against human SR cells after 48 hrs by sulforhodamine B assay; format: functional; outline: as §4
# HCT-15 = assay: Anticancer activity against human HCT15 cells after 48 hrs by sulforhodamine B assay; format: functional; conditions: HCT-15, 48 h; outline: as §3
# IGROV-1 = assay: Anticancer activity against human IGROV1 cells after 48 hrs by sulforhodamine B assay; format: functional; conditions: IGROV-1, 48 h; outline: as §3
# BT-549 = assay: Anticancer activity against human BT549 cells after 48 hrs by sulforhodamine B assay; format: functional; conditions: BT-549, 48 h; outline: as §3
# U-251 = assay: Anticancer activity against human U251 cells after 48 hrs by sulforhodamine B assay; format: functional; conditions: U-251, 48 h; outline: as §4
# [7] = Anticancer activity against human NCI-ADR-RES cells after 48 hrs by sulforhodamine B assay; format: functional; outline: as §3
# MDA-MB-231 = assay: Anticancer activity against human MDA-MB-231 cells after 48 hrs by sulforhodamine B assay; format: functional; conditions: MDA-MB-231, 48 h; outline: as §3
# HT-29 = assay: Anticancer activity against human HT-29 cells after 48 hrs by sulforhodamine B assay; format: functional; conditions: HT-29, 48 h; outline: as §3
# SK-MEL-2 = assay: Anticancer activity against human SK-MEL-2 cells after 48 hrs by sulforhodamine B assay; format: functional; conditions: SK-MEL-2, 48 h; outline: as §3
# UACC-257 = assay: Anticancer activity against human UACC257 cells after 48 hrs by sulforhodamine B assay; format: functional; conditions: UACC-257, 48 h; outline: as §4
# CCRF-CEM = assay: Anticancer activity against human CCRF-CEM cells after 48 hrs by sulforhodamine B assay; format: functional; outline: as §3
# [8] = Anticancer activity against human LOXIMVI cells after 48 hrs by sulforhodamine B assay; format: functional; conditions: LOX IMVI; outline: as §3
# SK-MEL-5 = assay: Anticancer activity against human SK-MEL-5 cells after 48 hrs by sulforhodamine B assay; format: functional; conditions: SK-MEL-5, 48 h; outline: as §3
# SF-268 = assay: Anticancer activity against human SF268 cells after 48 hrs by sulforhodamine B assay; format: functional; conditions: SF-268, 48 h; outline: as §3
# CAKI-1 = assay: Anticancer activity against human Caki1 cells after 48 hrs by sulforhodamine B assay; format: functional; conditions: CAKI-1, 48 h; outline: as §3
# NCI-H460 = assay: Anticancer activity against human NCI-H460 cells after 48 hrs by sulforhodamine B assay; format: functional; conditions: NCI-H460, 48 h; outline: as §3
# [9] = as §1; format: functional, cell-based; conditions: OCI-AML-3, 48 h; outline: as §2
# NCI-H226 = assay: Anticancer activity against human NCI-H226 cells after 48 hrs by sulforhodamine B assay; format: functional; conditions: NCI-H226, 48 h; outline: as §3
# [10] = Anticancer activity against human SF539 cells after 48 hrs by sulforhodamine B assay; format: functional; conditions: SF-539, 48 h; outline: as §3
# Malme-3M = assay: Anticancer activity against human MALME-3M cells after 48 hrs by sulforhodamine B assay; format: functional; outline: as §3
# K562 = assay: Anticancer activity against human K562 cells after 48 hrs by sulforhodamine B assay; format: functional; conditions: K562, 48 h; outline: as §3
# SK-OV-3 = assay: Anticancer activity against human SKOV3 cells after 48 hrs by sulforhodamine B assay; format: functional; conditions: SK-OV-3, 48 h; outline: as §3
# ACHN = assay: Anticancer activity against human ACHN cells after 48 hrs by sulforhodamine B assay; format: functional; outline: as §3
# NCI-H522 = assay: Anticancer activity against human NCI-H522 cells after 48 hrs by sulforhodamine B assay; format: functional; conditions: NCI-H522, 48 h; outline: as §3
# A549 = assay: Anticancer activity against human A549/ATCC cells after 48 hrs by sulforhodamine B assay; format: functional; conditions: A549, 48 h; outline: as §3
# M14 = assay: Anticancer activity against human M14 cells after 48 hrs by sulforhodamine B assay; format: functional; conditions: M14, 48 h; outline: as §3
# [11] = Anticancer activity against human HCC2998 cells after 48 hrs by sulforhodamine B assay; format: functional; conditions: HCC 2998, 48 h; outline: as §3
# SW-620 = assay: Anticancer activity against human SW620 cells after 48 hrs by sulforhodamine B assay; format: functional; conditions: SW-620, 48 h; outline: as §4
# T47D = assay: Anticancer activity against human T47D cells after 48 hrs by sulforhodamine B assay; format: functional; outline: as §4
# [12] = Anticancer activity against human HOP92 cells after 48 hrs by sulforhodamine B assay; format: functional; conditions: HOP-92, 48 h; outline: as §3
structure (smiles),measurement,setting,value
Cc1c(C=C2C(=O)NC(=O)NC2=O)c2ccccc2n1Cc1ccccc1,Activity,OCI-AML-3,inactive
Cc1c(C=C2C(=O)NC(=S)NC2=O)c2ccccc2n1Cc1ccccc1,GI50,NCI-H322M,1630 nM
same,GI50,MDA-MB-435,1150 nM
same,GI50,[1],510 nM
same,GI50,MCF7,700 nM
same,GI50,OVCAR-3,1180 nM
same,GI50,A498,1560 nM
same,GI50,UO-31,880 nM
same,GI50,OVCAR-5,1750 nM
same,GI50,OVCAR-8,1130 nM
same,GI50,HL-60(TB),290 nM
same,GI50,MDA-MB-468,510 nM
same,GI50,SN12C,1150 nM
same,GI50,SK-MEL-28,1660 nM
same,GI50,SNB-75,1510 nM
same,GI50,[2],1710 nM
same,GI50,TK-10,1470 nM
same,GI50,HCT-116,890 nM
same,GI50,[3],1230 nM
same,GI50,HOP-62,1090 nM
same,GI50,[4],350 nM
same,GI50,OVCAR-4,1240 nM
same,GI50,KM12,950 nM
same,GI50,SNB-19,1310 nM
same,GI50,[5],930 nM
same,GI50,786-0,1580 nM
same,GI50,DU-145,1310 nM
same,GI50,[6],1330 nM
same,GI50,SR,340 nM
same,GI50,HCT-15,1300 nM
same,GI50,IGROV-1,970 nM
same,GI50,BT-549,1600 nM
same,GI50,U-251,1160 nM
same,GI50,[7],1890 nM
same,GI50,MDA-MB-231,1340 nM
same,GI50,HT-29,1370 nM
same,GI50,SK-MEL-2,2080 nM
same,GI50,UACC-257,1410 nM
same,GI50,CCRF-CEM,590 nM
same,GI50,[8],530 nM
same,GI50,SK-MEL-5,1370 nM
same,GI50,SF-268,1260 nM
same,GI50,CAKI-1,1570 nM
same,GI50,NCI-H460,980 nM
same,AC50,[9],3310 nM
same,GI50,NCI-H226,1880 nM
same,GI50,[10],1140 nM
same,GI50,Malme-3M,2310 nM
same,GI50,K562,1260 nM
same,GI50,SK-OV-3,1890 nM
same,GI50,ACHN,1370 nM
same,GI50,NCI-H522,1850 nM
same,GI50,A549,1850 nM
same,GI50,M14,1400 nM
same,GI50,[11],1180 nM
same,GI50,SW-620,1240 nM
same,GI50,T47D,1900 nM
same,GI50,[12],400 nM
